Reference: ChEMBL document CHEMBL4011639, “Discovery of Novel Nucleotide Prodrugs with Improved Potency Against HCV Variants Carrying NS5B S282T Mutation” (J Med Chem, 2017)

Test system: Huh-7
Experiment: Cytotoxicity against human HuH7 cells assessed as reduction in cell viability up to 100 uM after 72 hrs by Cell Titer-Fluor Cell assay
Format: cell-based
Settings: huh-7, 72 h
Outline: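 Huh7 cells carrying HCV genotype 1b replicon, 8000 per well, in duplicate 3-fold dilution series with 0.5% DMSO final; 72 h at 37 °C, 5% CO2. Viability read by Cell Titer-Fluor fluorescence after 5 min; replicon inhibition read by Bright-Glo luciferase luminescence in the same wells. EC50 and CC50 come from curve fitting.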

CCCC(=O)Nc1ccn([C@@H]2O[C@H](CO[P@@](=O)(N[C@@H](C)C(=O)OC(C)C)Oc3ccccc3)[C@@H](O)[C@@]2(C)F)c(=O)n1
Activity: Non-Toxic
